The source made the active and inactive calls. No cut-off for these calls is given here.
Experiments:
[1] = target: Metabotropic glutamate receptor 5 (Rattus norvegicus) (UniProt P31424); experiment: Positive allosteric modulation at rat mGluR5 expressed in HEK293 cells assessed as amplitude of response at 30 uM by calcium mobilization assay relative to glutamate; type: functional, cell-based
Outline: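 HEK293 cells stably expressing rat mGlu5 were used in a calcium mobilization assay. Test compound was given at 30 µM, and response amplitude is expressed as percent of the maximal response to 100 µM glutamate. Values are the average of three or more independent determinations.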

[2] = Drug metabolism in rat liver microsomes assessed as compound metabolized at 1 uM after 15 mins; type: ADME; details: read-out: Drug metabolism
Outline: (§1)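 Test compound at 1 µM was incubated for 15 min with liver microsomes (human for HLM, rat for RLM). Read-out was % of compound metabolized.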

[3] = target: T1, Metabotropic glutamate receptor 5 (Rattus norvegicus, UniProt P31424); experiment: Positive allosteric modulation at rat mGluR5 expressed in HEK293 cells by calcium mobilization assay; type: functional, cell-based
Outline: (§2)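 HEK293 cells stably expressing rat mGlu5 were run in a 'triple add' calcium mobilization assay that detects agonism, PAM and NAM activity together. Response amplitude was expressed as % of the maximal response to 100 µM glutamate. Values are the mean of three or more independent determinations.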

[4] = Drug metabolism in human liver microsomes assessed as compound metabolized at 1 uM after 15 mins; type: ADME; details: read-out: Drug metabolism; outline: as §1
[5] = target: T1, Metabotropic glutamate receptor 5; experiment: Negative allosteric modulation at rat mGluR5 expressed in HEK293 cells by calcium mobilization assay; type: functional, cell-based; outline: as §2
[6] = target: Metabotropic glutamate receptor 5 (Rattus norvegicus) (UniProt P31424); experiment: Negative allosteric modulation at rat mGluR5 expressed in HEK293 cells by calcium mobilization assay relative to glutamate; details: 30 uM
Rattus norvegicus [7] = experiment: Antipsychotic activity in rat assessed as reversal of amphetamine-induced hyperlocomotion at 3 mg/kg, po; type: functional, organism-based; parameters: dose 3 mg/kg
Outline: (§3)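 Rats dosed orally; reversal of amphetamine-induced hyperlocomotion scored as % reversal of amphetamine effect, across an oral dose range up to 100 mg/kg; terminal unbound brain concentrations calculated at the doses tested.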

[8] = target: Metabotropic glutamate receptor 4 (Homo sapiens, UniProt Q14833); experiment: Positive allosteric modulation at mGluR4 (unknown origin)
[9] = target: Metabotropic glutamate receptor 2 (Homo sapiens, UniProt Q14416); experiment: Positive allosteric modulation at mGluR2 (unknown origin)
Cytochrome P450 3A4 = Cytochrome P450 3A4 (Homo sapiens, UniProt P08684); experiment: Inhibition of human CYP3A4; type: ADME
Outline: (§4)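 Cocktail assay in human liver microsomes using known probe substrates for the major CYP isoforms (2C9, 2D6, 3A4, 1A2). IC50 was determined for each isoform.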

[10] = Plasma protein binding in rat; type: ADME, cell-free
Rattus norvegicus [11] = experiment: Antipsychotic activity in po dosed rat assessed as reversal of amphetamine-induced hyperlocomotion; type: functional, organism-based; outline: as §3
Plasma = experiment: AUC in rat plasma at 1 mg/kg, iv and 10 mg/kg, po; type: ADME, organism-based; details: in vivo
Rattus norvegicus [12] = experiment: Antipsychotic activity in rat assessed as reversal of amphetamine-induced hyperlocomotion at 56.6 mg/kg, po; type: functional
Outline: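 Rats were dosed orally and scored for reversal of amphetamine-induced hyperlocomotion, a model of antipsychotic activity. Doses tested went up to 100 mg/kg. Terminal unbound brain concentrations were calculated at the tested doses.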

[13] = target: Metabotropic glutamate receptor 5 (Homo sapiens) (UniProt P41594); experiment: Agonist activity at mGluR5 (unknown origin) at 30 uM
Cytochrome P450 2D6 = Cytochrome P450 2D6 (Homo sapiens, UniProt P10635); experiment: Inhibition of human CYP2D6; type: ADME; outline: as §4
Canis familiaris = experiment: Toxicity in dog assessed as dizziness at 0.5 mg/ml, iv; type: organism-based, Canis lupus familiaris; details: in vivo
[14] = target: Metabotropic glutamate receptor 3 (Homo sapiens, UniProt Q14832); experiment: Negative allosteric modulation at mGluR3 (unknown origin)
[15] = Terminal half-life in rat at 1 mg/kg, iv and 10 mg/kg, po; type: ADME, organism-based; details: in vivo, read-out: beta t1/2 (converted)
Outline: (§5)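 Rat PK: compound formulated at 1 mg/mL in 20% HP-β-CD and given at 1 mg/kg IV and 10 mg/kg PO.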

Rattus norvegicus [16] = experiment: Toxicity in rat assessed as pro-convulsive behavior up to 120 mg/kg, po by modified Irwin neurological test battery method; type: organism-based; parameters: dose 120 mg/kg, route oral; details: in vivo
[17] = target: Metabotropic glutamate receptor 6 (Homo sapiens, UniProt O15303); experiment: Positive allosteric modulation at mGluR6 (unknown origin)
Cytochrome P450 1A2 = target: T2, Cytochrome P450 1A2 (Homo sapiens, UniProt P05177); experiment: Inhibition of human CYP1A2; type: ADME
T2 sequence (P05177 whole entry): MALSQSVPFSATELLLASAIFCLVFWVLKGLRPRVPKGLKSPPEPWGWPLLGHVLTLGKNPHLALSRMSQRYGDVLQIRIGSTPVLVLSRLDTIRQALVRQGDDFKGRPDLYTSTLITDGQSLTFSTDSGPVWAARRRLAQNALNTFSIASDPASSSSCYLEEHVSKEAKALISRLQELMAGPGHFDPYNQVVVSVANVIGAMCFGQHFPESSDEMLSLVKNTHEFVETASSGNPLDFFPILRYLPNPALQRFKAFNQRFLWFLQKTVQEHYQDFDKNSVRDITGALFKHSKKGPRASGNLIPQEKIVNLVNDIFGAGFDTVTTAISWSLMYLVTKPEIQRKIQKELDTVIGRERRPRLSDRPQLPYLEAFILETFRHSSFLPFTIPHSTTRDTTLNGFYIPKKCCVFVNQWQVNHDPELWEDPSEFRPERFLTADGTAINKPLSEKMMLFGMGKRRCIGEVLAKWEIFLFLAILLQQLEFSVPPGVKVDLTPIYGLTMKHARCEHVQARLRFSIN
Outline: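 Cocktail assay in human liver microsomes with known probe substrates for CYP 2C9, 2D6, 3A4 and 1A2; IC50 determined.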

[18] = Plasma protein binding in human; type: ADME, cell-free
Rattus norvegicus [19] = experiment: Volume of distribution at steady state in rat at 1 mg/kg, iv and 10 mg/kg, po; type: ADME, organism-based; details: in vivo; outline: as §5
[20] = target: Metabotropic glutamate receptor 8 (Homo sapiens, UniProt O00222); experiment: Positive allosteric modulation at mGluR8 (unknown origin)
[21] = Ratio of AUC in brain to plasma of rat at 1 mg/kg, iv and 10 mg/kg, po; type: ADME, organism-based
[22] = Fraction unbound in rat brain at 1 mg/kg, iv and 10 mg/kg, po; type: ADME, organism-based
Cytochrome P450 2C9 = Cytochrome P450 2C9 (Homo sapiens, UniProt P11712); experiment: Inhibition of human CYP2C9; type: ADME; outline: as §4
[23] = Cmax in rat brain at 1 mg/kg, iv and 10 mg/kg, po; type: ADME, organism-based
Rattus norvegicus [24] = experiment: Antipsychotic activity in rat assessed as reversal of amphetamine-induced hyperlocomotion at 100 mg/kg, po; type: functional; outline: as §3
[25] = target: Metabotropic glutamate receptor 1 (Homo sapiens, UniProt Q13255); experiment: Positive allosteric modulation at mGluR1 (unknown origin)
[26] = target: Metabotropic glutamate receptor 7 (Homo sapiens, UniProt Q14831); experiment: Positive allosteric modulation at mGluR7 (unknown origin)

Metabotropic glutamate receptor 5 (Rattus norvegicus), sequence (P31424 21-1203 limits assumed): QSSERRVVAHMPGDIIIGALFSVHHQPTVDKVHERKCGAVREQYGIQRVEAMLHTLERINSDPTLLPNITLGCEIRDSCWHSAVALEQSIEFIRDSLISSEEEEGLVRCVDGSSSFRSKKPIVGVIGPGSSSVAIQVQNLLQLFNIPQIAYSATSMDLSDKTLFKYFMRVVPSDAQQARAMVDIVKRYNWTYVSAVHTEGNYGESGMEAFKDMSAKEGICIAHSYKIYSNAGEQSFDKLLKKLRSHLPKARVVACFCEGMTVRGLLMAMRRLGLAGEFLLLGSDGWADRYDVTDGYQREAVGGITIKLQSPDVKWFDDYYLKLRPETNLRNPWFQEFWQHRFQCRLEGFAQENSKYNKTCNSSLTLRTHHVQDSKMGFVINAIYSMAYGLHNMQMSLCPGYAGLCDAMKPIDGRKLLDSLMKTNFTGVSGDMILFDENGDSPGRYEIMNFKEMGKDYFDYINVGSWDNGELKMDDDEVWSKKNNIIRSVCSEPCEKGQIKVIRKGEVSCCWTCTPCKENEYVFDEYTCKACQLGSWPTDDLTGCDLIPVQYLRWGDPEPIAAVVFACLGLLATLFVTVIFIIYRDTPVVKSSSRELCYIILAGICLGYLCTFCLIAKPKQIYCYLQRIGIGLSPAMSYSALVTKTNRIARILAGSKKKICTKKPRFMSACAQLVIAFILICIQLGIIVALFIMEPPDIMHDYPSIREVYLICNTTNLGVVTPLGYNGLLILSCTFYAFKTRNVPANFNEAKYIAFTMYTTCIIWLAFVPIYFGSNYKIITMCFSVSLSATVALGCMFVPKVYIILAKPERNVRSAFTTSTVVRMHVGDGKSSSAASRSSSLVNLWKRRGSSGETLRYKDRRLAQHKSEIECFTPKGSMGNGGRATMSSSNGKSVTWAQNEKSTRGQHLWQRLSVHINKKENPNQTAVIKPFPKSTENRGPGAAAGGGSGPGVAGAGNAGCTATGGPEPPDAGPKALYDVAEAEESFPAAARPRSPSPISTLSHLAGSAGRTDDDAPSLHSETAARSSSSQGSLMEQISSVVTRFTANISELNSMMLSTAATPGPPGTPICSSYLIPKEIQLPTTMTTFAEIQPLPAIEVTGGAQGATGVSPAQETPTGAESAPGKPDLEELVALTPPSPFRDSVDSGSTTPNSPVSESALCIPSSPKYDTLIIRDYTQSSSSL
T1 sequence (P31424 whole entry): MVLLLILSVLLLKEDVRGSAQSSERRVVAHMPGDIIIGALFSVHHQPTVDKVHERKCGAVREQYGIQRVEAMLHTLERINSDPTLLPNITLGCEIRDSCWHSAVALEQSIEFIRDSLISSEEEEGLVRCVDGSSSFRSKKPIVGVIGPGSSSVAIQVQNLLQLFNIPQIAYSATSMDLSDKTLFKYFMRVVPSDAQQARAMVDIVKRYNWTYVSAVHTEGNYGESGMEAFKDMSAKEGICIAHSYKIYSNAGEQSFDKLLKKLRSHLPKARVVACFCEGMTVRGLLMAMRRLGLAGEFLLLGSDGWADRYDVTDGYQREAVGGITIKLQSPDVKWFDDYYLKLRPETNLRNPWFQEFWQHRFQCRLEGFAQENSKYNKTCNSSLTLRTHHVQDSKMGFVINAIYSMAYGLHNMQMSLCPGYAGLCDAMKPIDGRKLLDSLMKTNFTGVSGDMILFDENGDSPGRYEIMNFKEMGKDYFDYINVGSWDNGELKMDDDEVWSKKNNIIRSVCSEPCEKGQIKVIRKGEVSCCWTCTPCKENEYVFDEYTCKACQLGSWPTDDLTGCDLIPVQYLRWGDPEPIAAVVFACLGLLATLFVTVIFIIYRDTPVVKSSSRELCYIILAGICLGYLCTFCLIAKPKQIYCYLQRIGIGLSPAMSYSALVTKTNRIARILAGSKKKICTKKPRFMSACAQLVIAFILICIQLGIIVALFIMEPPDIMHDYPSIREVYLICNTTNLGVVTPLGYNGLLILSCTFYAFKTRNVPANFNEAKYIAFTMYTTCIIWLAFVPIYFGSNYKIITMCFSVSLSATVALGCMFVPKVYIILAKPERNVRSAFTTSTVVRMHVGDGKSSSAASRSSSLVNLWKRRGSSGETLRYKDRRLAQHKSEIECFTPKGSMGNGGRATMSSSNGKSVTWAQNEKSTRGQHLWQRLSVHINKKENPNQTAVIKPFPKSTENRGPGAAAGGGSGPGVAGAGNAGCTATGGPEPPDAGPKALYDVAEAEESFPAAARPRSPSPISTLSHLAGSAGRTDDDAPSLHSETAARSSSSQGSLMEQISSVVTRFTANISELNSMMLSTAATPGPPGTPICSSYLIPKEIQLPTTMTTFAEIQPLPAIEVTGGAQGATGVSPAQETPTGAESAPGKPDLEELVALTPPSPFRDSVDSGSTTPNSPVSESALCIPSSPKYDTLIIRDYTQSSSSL
Metabotropic glutamate receptor 3, sequence (Q14832 whole entry): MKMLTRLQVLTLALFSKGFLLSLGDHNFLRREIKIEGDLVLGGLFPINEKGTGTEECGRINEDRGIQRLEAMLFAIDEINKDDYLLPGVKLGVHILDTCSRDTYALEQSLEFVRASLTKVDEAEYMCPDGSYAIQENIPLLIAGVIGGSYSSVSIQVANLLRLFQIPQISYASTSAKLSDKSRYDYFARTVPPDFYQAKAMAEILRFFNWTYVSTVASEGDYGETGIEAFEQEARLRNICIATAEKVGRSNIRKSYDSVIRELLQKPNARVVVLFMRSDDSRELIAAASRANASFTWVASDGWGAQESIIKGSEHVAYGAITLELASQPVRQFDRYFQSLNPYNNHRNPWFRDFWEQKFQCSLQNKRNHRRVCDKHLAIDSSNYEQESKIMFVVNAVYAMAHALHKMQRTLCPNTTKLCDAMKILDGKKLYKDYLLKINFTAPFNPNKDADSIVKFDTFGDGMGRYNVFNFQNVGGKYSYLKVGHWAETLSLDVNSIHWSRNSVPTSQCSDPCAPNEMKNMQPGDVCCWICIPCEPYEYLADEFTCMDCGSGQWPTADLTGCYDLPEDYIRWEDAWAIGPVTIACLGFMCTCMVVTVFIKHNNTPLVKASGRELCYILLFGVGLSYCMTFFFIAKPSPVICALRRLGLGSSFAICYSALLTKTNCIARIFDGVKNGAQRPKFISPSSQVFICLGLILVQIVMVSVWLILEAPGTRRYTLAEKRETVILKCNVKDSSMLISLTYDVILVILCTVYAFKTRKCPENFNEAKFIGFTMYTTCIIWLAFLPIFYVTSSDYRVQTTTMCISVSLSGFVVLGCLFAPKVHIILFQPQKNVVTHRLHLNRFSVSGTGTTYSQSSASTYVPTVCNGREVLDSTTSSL
Cytochrome P450 3A4, sequence (P08684 whole entry, canonical isoform): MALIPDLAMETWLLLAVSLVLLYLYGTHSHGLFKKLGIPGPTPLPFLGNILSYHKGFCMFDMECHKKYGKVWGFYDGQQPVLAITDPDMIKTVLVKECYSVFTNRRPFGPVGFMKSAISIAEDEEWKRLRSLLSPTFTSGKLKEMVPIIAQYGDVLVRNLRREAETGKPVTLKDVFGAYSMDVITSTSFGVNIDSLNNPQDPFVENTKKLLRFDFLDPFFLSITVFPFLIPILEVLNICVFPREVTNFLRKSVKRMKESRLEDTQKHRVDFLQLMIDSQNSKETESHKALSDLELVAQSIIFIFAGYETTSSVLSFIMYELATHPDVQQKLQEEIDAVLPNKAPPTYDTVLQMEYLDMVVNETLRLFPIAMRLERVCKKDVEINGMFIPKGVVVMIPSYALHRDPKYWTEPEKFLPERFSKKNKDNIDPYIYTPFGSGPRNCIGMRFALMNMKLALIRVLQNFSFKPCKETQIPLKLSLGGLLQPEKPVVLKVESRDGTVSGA
Cytochrome P450 2C9, sequence (P11712 whole entry): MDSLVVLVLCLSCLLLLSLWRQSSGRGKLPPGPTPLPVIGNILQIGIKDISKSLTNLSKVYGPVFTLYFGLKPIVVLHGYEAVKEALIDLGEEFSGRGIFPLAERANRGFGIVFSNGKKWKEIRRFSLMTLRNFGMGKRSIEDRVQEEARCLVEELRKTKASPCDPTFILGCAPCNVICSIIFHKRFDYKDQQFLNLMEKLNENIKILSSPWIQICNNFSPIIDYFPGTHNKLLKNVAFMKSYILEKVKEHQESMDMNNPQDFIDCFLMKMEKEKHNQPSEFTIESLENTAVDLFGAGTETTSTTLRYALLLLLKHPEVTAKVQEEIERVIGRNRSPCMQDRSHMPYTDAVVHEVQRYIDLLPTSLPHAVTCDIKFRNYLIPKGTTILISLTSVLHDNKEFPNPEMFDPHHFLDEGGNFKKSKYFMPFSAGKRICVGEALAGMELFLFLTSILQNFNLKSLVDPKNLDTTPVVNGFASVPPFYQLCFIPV
Cytochrome P450 2D6, sequence (P10635 whole entry): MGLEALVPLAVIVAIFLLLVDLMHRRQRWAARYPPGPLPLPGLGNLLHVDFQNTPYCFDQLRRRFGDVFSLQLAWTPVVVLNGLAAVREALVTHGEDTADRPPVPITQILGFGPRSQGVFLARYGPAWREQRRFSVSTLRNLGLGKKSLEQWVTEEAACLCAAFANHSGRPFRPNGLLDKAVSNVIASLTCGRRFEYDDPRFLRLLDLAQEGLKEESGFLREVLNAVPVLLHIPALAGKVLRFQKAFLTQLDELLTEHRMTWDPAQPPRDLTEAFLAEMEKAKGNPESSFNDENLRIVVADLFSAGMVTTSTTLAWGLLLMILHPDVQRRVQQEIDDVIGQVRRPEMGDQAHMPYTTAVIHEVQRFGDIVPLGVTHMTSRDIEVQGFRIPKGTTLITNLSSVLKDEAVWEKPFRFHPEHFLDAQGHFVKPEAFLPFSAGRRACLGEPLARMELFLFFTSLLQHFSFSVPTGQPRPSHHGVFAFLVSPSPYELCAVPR

`O=C1N(c2ccc(F)cc2)CCc2nc(COc3cccc(F)c3)cn21` gave an Emax [1] of 72%, a metabolised at 0.25 h, 1 µM [2] of 29% and an EC50 [3] of 69 nM. It also gave a metabolised at 0.25 h, 1 µM [4] of 0%.
`Cc1cc(N2CCc3nc(COc4ccccc4)cn3C2=O)ccc1F` gave an Emax [1] of 91%, a metabolised at 0.25 h, 1 µM [2] of 37% and an EC50 [3] of 130 nM. For the same compound, the metabolised at 0.25 h, 1 µM [4] was 10%.
Compound `Cc1cn(-c2ccc(F)cc2)c(=O)n2cc(COc3ccccc3)nc12` has an IC50 ([5]; read-out: IC50) of 1000 nM, a metabolised at 0.25 h, 1 µM [2] of 71% and a metabolised at 0.25 h, 1 µM [4] of 36%. The IC50 [6] was 16 nM.
With `Cc1c(COc2ccccc2)nc2n1C(=O)N(c1ccc(F)cc1)CC2` the IC50 ([5]; read-out: pIC50 (converted)) was 525 nM, the metabolised at 0.25 h, 1 µM [2] was 46% and the metabolised at 0.25 h, 1 µM [4] was 21%. For the same compound, the IC50 [6] was 529 nM.
`O=c1n(-c2ccc(F)c(F)c2)ccc2nc(COc3ccccc3)cn12` showed an Emax [1] of 93% and an EC50 [3] of 230 nM.
In the case of `O=c1n(Cc2ccccc2)ccc2nc(COc3ccccc3)cn12`, the Emax [1] is reported as 93% and the EC50 [3] is reported as 1590 nM.
With `O=C1N(c2ccc(F)cc2)CCc2nc(COc3ccccc3)cn21` the Activity (Rattus norvegicus [7]) was “Active”, the EC50 [8] was greater than 10000 nM and the EC50 [9] was greater than 10000 nM. It also gave an Emax [1] of 70%, an IC50 (Cytochrome P450 3A4) greater than 20000 nM and a PPB [10] of 88.1%. The Activity (Rattus norvegicus [11]) was “Dose-dependent effect”, the AUC (Plasma) was 7.2 µM·h and the Activity (Rattus norvegicus [12]) was 50%. The Activity [13] was “inactive”, the IC50 (Cytochrome P450 2D6) was greater than 20000 nM and the metabolised at 0.25 h, 1 µM [2] was 19%. For the same compound, the Activity (Canis familiaris) was “Toxic”, the IC50 [14] was 290 nM and the half-life [15] was 55.8 min. The Activity (Rattus norvegicus [16]) was “Toxic”, the EC50 [3] was 86 nM and the EC50 [17] was greater than 10000 nM. For the same compound, the IC50 (Cytochrome P450 1A2) was greater than 20000 nM, the metabolised at 0.25 h, 1 µM [4] was 18% and the PPB [18] was 90.3%. For the same compound, the Vdss (Rattus norvegicus [19]) was 1.4 L/kg, the EC50 [20] was greater than 10000 nM and the Kp [21] was 1.8. The fraction unbound [22] was 0.062, the IC50 (Cytochrome P450 2C9) was greater than 20000 nM and the Cmax [23] was 6.05 µM. For the same compound, the Activity (Rattus norvegicus [24]) was 50%, the EC50 [25] was greater than 10000 nM and the EC50 [26] was greater than 10000 nM.
With `O=c1n(-c2ccc(F)cn2)ccc2nc(COc3ccccc3)cn12` the Emax [1] was 87% and the EC50 [3] was 587 nM.
Compound `Cc1ccc(-n2ccc3nc(COc4ccccc4)cn3c2=O)nc1` has an Emax [1] of 84% and an EC50 [3] of 2000 nM.
With `O=C1N(c2ccc(F)cc2)CCc2nc(COc3ccc(F)cc3)cn21` the Emax [1] was 88%, the metabolised at 0.25 h, 1 µM [2] was 11% and the EC50 [3] was 197 nM. For the same compound, the metabolised at 0.25 h, 1 µM [4] was 3%.
Compound `O=c1n(-c2ccc(F)cc2)ccc2nc(COc3ccccc3)c(Cl)n12` has an IC50 ([5]; read-out: IC50) of 218 nM, a metabolised at 0.25 h, 1 µM [2] of 73% and a metabolised at 0.25 h, 1 µM [4] of 6%. For the same compound, the IC50 [6] was 5 nM.
Compound `Cc1cccc(-n2ccc3nc(COc4ccccc4)cn3c2=O)n1` has an Emax [1] of 64% and an EC50 [3] of 3580 nM.
With `O=C1N(c2ccc(F)cn2)CCc2nc(COc3ccccc3)cn21` the Emax [1] was 66%, the metabolised at 0.25 h, 1 µM [2] was 14% and the EC50 [3] was 359 nM. It also gave a metabolised at 0.25 h, 1 µM [4] of 1%.
Work on `O=C1N(c2ccc(F)cc2)CCc2nc(COc3ccccc3)c(Cl)n21` yielded an IC50 ([5]; read-out: pIC50 (converted)) of 132 nM and an IC50 [6] of 133 nM.
In the case of `O=c1n(-c2ccc(F)cc2)ccc2nc(COc3cccc(F)c3)cn12`, the Emax [1] is reported as 91%, the metabolised at 0.25 h, 1 µM [2] is reported as 28% and the EC50 [3] is reported as 230 nM. It also gave a metabolised at 0.25 h, 1 µM [4] of 13%.
Compound `Cc1cc(-n2ccc3nc(COc4ccccc4)cn3c2=O)ncc1F` has an Emax [1] of 77%, a metabolised at 0.25 h, 1 µM [2] of 49% and an EC50 [3] of 435 nM. The metabolised at 0.25 h, 1 µM [4] was 17%.
Work on `Cc1nc(-n2ccc3nc(COc4ccccc4)cn3c2=O)ccc1F` yielded an Emax [1] of 77%, a metabolised at 0.25 h, 1 µM [2] of 50% and an EC50 [3] of 375 nM. It also gave a metabolised at 0.25 h, 1 µM [4] of 8%.
